Hits are enriched below; roughly 5% of the tested compounds scored in any of these assays.
Mdm2-MdmX inh = inhibitors of human Mdm2-MdmX association, primary screen, cell-based, luminescence, split luciferase, SaOS-2, uHTS | Protein Mdm4 (Homo sapiens) + E3 ubiquitin-protein ligase Mdm2 (Homo sapiens), … | inhibition, % at 8 µM | SaOS-2 split-luciferase Mdm2/MdmX complementation | 3% of 330,000 active;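 active = inhibition of at least 50% at 8 µM in the primary screen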
Beta apoptosis = inhibitors of cytokine-induced beta cell apoptosis, primary screen, luminescence; 0.8% of 300,000 active; INS-1E cytokine-induced death, ATP luminescence, 48 h; percent of positive-control rescue, neutral wells zero; AID 435005, 2010; protection from apoptosis, % (no concentration beside the values);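 active = Every replicate reaches about 75%, or at least half do and their mean reaches it too, limit read from the data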;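 also: 0% = cytokine-treated negative control wells and 100% = positive control rescue; higher means more ATP so stronger rescue from cytokine killing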
UPR XBP1 act = activators of adaptive XBP1 UPR arm, primary screen, cell-based, CHO-XBP1 luciferase reporter, luminescence, uHTS. IRE1-XBP1 UPR activation; percent of tunicamycin response, DMSO as zero. activation, % at 20 µM. 0.33% of 330,000 active. AID 463104, 2010;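 active = versus positive control, 20 µM dose yields 30% or more activation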;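 also: 100% = tunicamycin at 10 µg/mL and 0% = DMSO only wells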
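Material: CHO-XBP1 cells stably carrying IRE1-XBP1-driven luciferase reporter / Amount: 1000 cells per well / Compound: 20 µM, 1% DMSO / Times: 6 h treatment, 37 °C / Detection: luciferase luminescence / Measure: % activation of reporter signal versus tunicamycin and DMSO controls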
CSC inhib = cancer stem cell viability inhibitors, primary screen, luminescence; AID 2717, 2010; cancer stem cell-like cells viability; inhibition, % at 7.5 µM; 1.1% of 300,000 active; in the data active = inhibition above about 75%; tested in HMLE shEcad cells
T cruzi repl = inhibitors of intracellular T. cruzi growth, primary screen, luminescence, NIH3T3 host cells | AID 1885, 2009 | inhibition, % (concentration not given with the values) | 1.4% of 300,000 active | T. cruzi beta-gal in NIH3T3, 90 h;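 active = mean inhibition across valid replicates above about 55%, limit read from the data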;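 also: signal also drops with host cell toxicity which is not excluded here; 0% = plate median of DMSO wells and 100% = zero luminescence signal; higher percent means less beta-gal luminescence so fewer parasites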
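Test system: β-gal T. cruzi (Tulahuen C4) inside NIH/3T3 cells / Quantity: 5,000 cells/well / Measured by: luminescence from GalScreen with 0.05% NP40, read after 60 min / Medium: DMEM plus 2% FBS / Measure: parasite load inhibition, % / Reagent: Tulahuen C4 trypomastigotes, 5000/well / Schedule: co-culture of at least 90 h after 3 h attachment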
UPR CHOP act = activators of apoptotic CHOP UPR arm, primary screen, cell-based, CHO-CHOP luciferase reporter, luminescence, uHTS; UPR activation; percent of tunicamycin response over DMSO baseline; activation, % at 10 µM; 0.34% of 330,000 active;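 active = at 10 µM dose, activation of 40% or more, normalized to positive control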;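 also: 100% = tunicamycin at 10 µg/mL and 0% = DMSO alone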
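System: CHO CHOP reporter cells. Amount: 500 cells per well. Buffer or medium: F12 medium, 10% FBS. Compound dosing: one dose, 10 µM in 0.5% DMSO. Incubation: 6 h compound exposure at 37 °C after overnight seeding. Technique: Steady-Glo luciferase luminescence. Benchmarks: tunicamycin and DMSO controls.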
Mdm2 MdmX conf = Mdm2-MdmX complex disruptors, retested hits, confirmation, luminescence, single concentration. shares compounds with Mdm2-MdmX inh. Mdm2-MdmX binding, luminescent assay. inhibition, % at 8 µM. 55% of 10,000 active; in the data active = inhibition above about 40%
FLuc counter = full-length luciferase signal inhibition, confirmation, counter-screen for Mdm2/MdmX interaction inhibitor project, cell-based, single concentration, SaOS-2; shares compounds with Mdm2-MdmX inh; SaOS-2 full-length luciferase counterscreen, luminescence; inhibition, % at 8 µM; 77% of 6,200 active;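 active = mean inhibition at 8 µM reaching about 37%, which flags the compound as non-specific, limit read from the data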;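 also: p53-null SaOS-2 cells with luciferase driven by a doxycycline-inducible promoter; compound on cells about two nights before reading with doxycycline added after day one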
Starred values were filed as active, the others as inactive; ? = inconclusive; nt = no result given.

SMILES	Mdm2-MdmX inh	Beta apoptosis	UPR XBP1 act	CSC inhib	T cruzi repl	UPR CHOP act	Mdm2 MdmX conf	FLuc counter
COC(=O)c1ccccc1NC(=O)CSc1nc(-c2ccco2)cc(C(F)(F)F)n1	67*	nt	11	nt	nt	0	62*	74*
Cn1cc(/C=C2\SC(=S)N(N3CCOCC3)C2=O)c2ccccc21	50*	-6	2	-8	-22	8	6	nt
Cc1ccc(N2CC(C(=O)Nc3ccc(S(=O)(=O)NCC4CCCO4)cc3)CC2=O)cc1C (stereo not drawn)	6	-8	0	-16	-14	-2	nt	nt
Cc1cnc(NC(=O)COc2ccccc2Cl)s1	53*	-13	-6	nt	2	-8	36	nt
CC(NC(=O)c1cc(S(=O)(=O)N2CCCC2)ccc1Cl)c1ccccn1 (stereo not drawn)	-8	4	-2	-8	nt	-1	nt	nt
CCOC(=O)c1cc2sccc2n1CC(=O)C(C)(C)C	10	1	-1	-9	-7	1	nt	nt
COC(=O)c1ccc(NC(=O)Nc2ccc([N+](=O)[O-])cc2)cc1	59*	13	-1	12	30	-1	43*	85*
COc1cccc(F)c1C(C[N+](=O)[O-])c1c(N)n(C)c(=O)n(C)c1=O (stereo not drawn)	95*	97*	-8	71	-2	21	45*	36*
CN1CCN(Cc2c(O)ccc3cc(Br)ccc23)CC1	51*	3	-3	-36	8	0	8	nt
COc1ccc(Cl)cc1NC(=O)CN(C)CC(=O)Nc1ccccc1N1CCOCC1	58*	20	-1	52	7	-1	55*	65*
O=C(Cc1ccc2c(c1)OCO2)NN=Cc1ccc([N+](=O)[O-])o1	13	41	-1	-1	nt	11	nt	nt
Cc1c(NC(=O)Nc2cc(F)c(F)cc2Cl)c(=O)n(-c2ccccc2)n1C	-15	-7	2	-12	-12	2	nt	nt
Cc1csc2nc(O)c(C(=O)NC3CCCCC3)c(=O)n12	63*	nt	-2	-3	-4	3	66*	35
C=CCOc1c(Cl)cc(CNc2ccc(C)c(Cl)c2)cc1OC	76*	47	5	54	55*	-2	77*	97*
COC(=O)c1ccccc1Sc1ncnc2onc(C)c12	13	-35	-3	0	-15	1	nt	nt
CCn1c(=O)cc(SCC(=O)Nc2ccc(OC)c(OC)c2)c2ccccc21	52*	1	0	6	2	-1	43*	58*
COc1cccc2oc3ccc(C#CC4(N)CCCCC4)cc3c(=O)c12	96*	5	18	30	17	9	-8	nt
COc1ccc(NC(=O)c2nc[nH]c2C(=O)Nc2ccccc2C)cc1	58*	-8	0	62	16	0	54*	48*
COc1ccc(Cn2c(C3CCCCC3)nc3c(c(=O)c4ccccc4n3C)c2=O)cc1	33	19	10	36	?	6	nt	nt
CC(=O)c1c(C)[nH]c(C(=O)N2CCN(c3cc(Cl)ccc3C)CC2)c1C	73*	23	-1	43	-10	0	75*	34
COc1cccc(CNC(=O)CN2C(=O)CCSc3ccc(S(=O)(=O)N4CCCC4)cc32)c1	3	2	-7	2	3	1	nt	nt
COCC(=O)N1CCN(c2nc3ccccc3o2)CC1	22	-7	-3	-2	-6	0	nt	nt
CC(=O)N1CCN(C(=O)c2cc(C)nc3ccccc23)CC1	23	0	3	-12	1	-1	nt	nt
COc1cc(/C=C/c2ccc3cccc(O)c3n2)cc(Br)c1OC	93*	44	120*	52	72*	21	11	nt
Cc1cc(OCC(=O)N(Cc2ccco2)c2c(N)n(Cc3ccccc3)c(=O)[nH]c2=O)ccc1Cl	13	-1	-1	nt	nt	2	nt	nt
SMILES	Mdm2-MdmX inh	Beta apoptosis	UPR XBP1 act	CSC inhib	T cruzi repl	UPR CHOP act	Mdm2 MdmX conf	FLuc counter
Oc1ccccc1C1CC(c2cccs2)=NC(c2ccc(Cl)cc2)N1 (stereo not drawn)	85*	39	2	-4	-6	2	86*	28
COc1ccc(CNC(=O)CSc2nc3ccc(C)cc3[nH]2)cc1OC	-39	nt	1	13	3	1	nt	nt
O=C(/C=C/c1ccco1)OCC1CCCN2CCCCC12 (stereo not drawn)	-14	2	-1	15	-5	0	nt	nt
O=[N+]([O-])c1ccccc1C1Nc2cccc3cccc(c23)N1	93*	7	1	12	-5	4	42*	27
CSCCOC(=O)c1[nH]c2c(c1C)C(=O)CC(c1ccco1)C2 (stereo not drawn)	34	20	5	55	-6	2	nt	nt
CC(=O)Nc1ccc(NC(=O)c2nc(S(=O)(=O)Cc3cccc(C)c3)ncc2Cl)cc1	86*	-6	-11	91*	8	-11	66*	51*
COc1ccc(/C=C/C(=O)NCc2cn(C)nc2C)cc1COc1ccc(Cl)cc1Br	-12	-3	1	0	32	0	nt	nt
Cc1cc(SCC(=O)Nc2ccc3[nH]c(=O)[nH]c3c2)nc2ccccc12	87*	-7	5	20	nt	1	-7	nt
Cc1cccc(C)c1NS(=O)(=O)c1ccc(NC(=O)c2ccc(Cl)c([N+](=O)[O-])c2)cc1	98*	0	0	103*	33	1	69*	59*
COc1ccc(Nc2sc(C(=O)c3ccc(Cl)cc3)c(N)c2C(=O)Nc2ccccc2OC)cc1	11	-10	1	2	-2	-1	nt	nt
COc1ccccc1NS(=O)(=O)c1ccc(Cl)c(NC(=S)NC(=O)C2CCCC2)c1	32	-1	-1	31	6	2	nt	nt
Cc1c(C(=O)OCC(=O)N2CC(C)OC(C)C2)oc2ccc(Br)cc12 (stereo not drawn)	-4	-6	0	-14	6	2	nt	nt
COc1ccc(-c2nnc(COc3ccc4ccccc4c3)o2)cc1OC	8	-7	0	1	2	-1	nt	nt
CCC(CC)C(=O)c1c[nH]c(C(=O)N2CCN(c3ccc(OC)cc3)CC2)c1	5	-4	1	-8	13	1	nt	nt
CCOC(=O)c1c(C)[nH]c(C(=O)OCC(=O)Nc2cc(Cl)ccc2OC)c1C	28	4	2	-6	16	3	nt	nt

From PubChem BioAssay
